Results filed as inconclusive are left out.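 How the source made its calls, unless noted: active means RAM network inhibition above 8.4% in each of two replicates, 3 SD over the compound average; inconclusive means above 8.4% inhibition in only one replicate; inactive means 8.4% inhibition or less in each replicate.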
Experiments:
[1] = OD615 S. cerevisiae growth inhibition, permissive medium, pilot counter-assay, permissive growth control for S. cerevisiae lifespan shortening project (AID 705;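 active means growth inhibition above 25% in both replicates, a cutoff set 3 SD above the mean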); conditions: OD615, 24 h, at 10 µM, hits give high values
Procedure, shortened: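 System – S. cerevisiae with engineered DeaD lifespan system · Buffer or medium – SC raffinose/galactose permissive medium · Schedule – cells pre-grown 4 h, then 24 h compound exposure, 30 °C humidified · Technique – culture turbidity as optical density at 615 nm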

[2] = Restrictive medium S. cerevisiae growth inhibition, OD615, pilot screen of yeast lifespan reduction project, restrictive growth control (AID 706;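 active means growth inhibition above a set limit, 3 SD over mean compound inhibition, in both replicates, cut at about 43% in these data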;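 further: modified DeaD lifespan yeast strain shifted to restrictive glucose medium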); conditions: OD615, 48 h, at 10 µM, hits give high values
Procedure, shortened: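 Material: engineered S. cerevisiae DeaD strain / Medium: glucose-based CSMM-D restrictive medium / Compound: single dose of 10 µM compound final, 0.25% DMSO / Timing: 4 h pre-incubation, 48 h exposure at 30 °C / Technique: OD615 absorbance reading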

[3] = viability gain of MRP-1-high H69AR cells under doxorubicin, pilot screen, MRP-1 activator project, CellTiter-Glo, duplicate (AID 807;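 active means viability increase at or above a cutoff of the median across tested compounds plus 3 SD, cut at about 8.5% in these data, passing the limit was not always enough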;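 further: compound pretreatment 18-22 h then 72 h combined with doxorubicin; 0% = doxorubicin alone and 100% = vehicle without doxorubicin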); conditions: H69AR viability with doxorubicin, CellTiter-Glo luminescence; at 10 µM; hits give high values
[4] = growth suppression of beta-catenin knockout HCT116, pilot screen, human colon tumor cells (AID 823;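 active means cell viability at or below a set limit in both duplicate runs, the limit being the all-compound median minus 4 SD, cut at about 23% in these data, passing the limit was not always enough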;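 further: 0% = wells killed by 20 µM Hyamine and 100% = untreated DMSO cell wells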); conditions: CellTiter-Glo, 60 h, at 10 µM, hits give low values
[5] = growth suppression of PTEN-deleted HCT116, pilot screen, cell-based, HCT116 clonal line, CellTiter-Glo (AID 824;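 active means viability at or below 27.92% in each of two runs, the all-compound median minus 4 SD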;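 further: 0% = 20 µM Hyamine control and 100% = vehicle cell control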); conditions: 60 h, at 10 µM, hits give low values
[6] = inhibitors of the yeast RAM network, pilot screen, dse1pr::URA3 reporter, 5-FOA selection (AID 869;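 active means inhibition over a set limit, the all-compound mean plus 3 SD, in both replicate runs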;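 further: 0% = DMSO wells with no growth and 100% = 10 µM 1-NA-PP1 with full growth; RAM network block rescues cells from 5-FOA so hits raise OD615 growth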); conditions: S. cerevisiae dse1pr::URA3 5-FOA growth, OD615, 2 d; at 10 µM; hits give high values; strain carries analog-sensitive mutant Cbk1 kinase
[7] = RAM signaling pathway blockade in yeast – S. cerevisiae, Pdr1DBD-CYC8 efflux-inhibited sensitized strain, primary screen (AID 1298);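 further: 0% = DMSO untreated cells without growth and 100% = 10 µM 1-NA-PP1 full growth; higher means more yeast growth rescued from 5-FOA killing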; conditions: S. cerevisiae cbk1-as DSE1-URA3 strain, 5-FOA growth OD615, 2 d; at 50 µM; hits give high values

COc1ccc(S(=O)(=O)Cc2ccc(C(=O)NC3CC3)o2)cc1
inactive: growth inhibition [1] 1.37% | growth inhibition [2] -4.7% | viability increase [3] -3.02% | viability [4] 75.5% | viability [5] 87.9% | inhibition [6] 0.85% | RAM network inhibition [7] 2.57%

COC(=O)C1C2C=CC3(CN(c4cccc(Cl)c4)C(=O)C13)O2 (stereo unspecified)
inactive: growth inhibition [1] -11.2% | growth inhibition [2] -8.25% | viability increase [3] -1.38% | viability [4] 107% | viability [5] 99.5% | inhibition [6] 1.06% | RAM network inhibition [7] 5.74%

COc1cc2c(cc1OC)C(COc1ccc3c(C)cc(=O)oc3c1)N(C(=O)c1ccco1)CC2 (stereo unspecified)
inactive: growth inhibition [1] -1.62% | growth inhibition [2] -3.73% | viability increase [3] -4.63% | viability [4] 91.8% | viability [5] 87.8% | inhibition [6] 1.6% | RAM network inhibition [7] 4.74%

CCSc1nnc(Cc2cc(=O)[nH]c(=O)[nH]2)n1-c1cccc(C)c1
inactive: growth inhibition [1] -8.16% | growth inhibition [2] -4.58% | viability increase [3] -1.79% | viability [4] 105% | viability [5] 94.3% | inhibition [6] 1.77% | RAM network inhibition [7] 0.26%

Cc1ccc(NC(=O)Cn2cc3c(n2)CCC(C)C3)cc1 (stereo unspecified)
inactive: growth inhibition [1] -1.07% | growth inhibition [2] 2.22% | viability increase [3] 0.37% | viability [4] 106% | viability [5] 88.6% | inhibition [6] 0.39% | RAM network inhibition [7] 1.64%

CC(C)CCSc1nnc(Cn2c(=O)sc3ccccc32)n1C
inactive: growth inhibition [1] -10.3% | growth inhibition [2] 2.02% | viability increase [3] 0.27% | viability [4] 79.8% | viability [5] 83.5% | inhibition [6] 1.08% | RAM network inhibition [7] 4.4%

CCOc1ccccc1NC(=O)C1CCN(S(=O)(=O)c2cccc3cccnc23)CC1
inactive: growth inhibition [1] 1.06% | growth inhibition [2] -4.09% | viability increase [3] -3.97% | viability [4] 85.2% | viability [5] 80.9% | inhibition [6] 1.24% | RAM network inhibition [7] 1.72%

O=C(CSc1nc2c(cnn2-c2ccc(F)cc2)c(=O)[nH]1)N1CCCCC1
inactive: growth inhibition [1] -8.1% | growth inhibition [2] 7.12% | viability increase [3] -3.71% | viability [4] 91.7% | viability [5] 84.7% | inhibition [6] 2.99% | RAM network inhibition [7] 1.77%

CC(OC(=O)c1cc[n+]([O-])cc1)C(=O)Nc1ccc(Cl)cn1 (stereo unspecified)
inactive: growth inhibition [1] 0.77% | growth inhibition [2] 0.53% | viability increase [3] -1.44% | viability [4] 102% | viability [5] 98.3% | inhibition [6] 1.23% | RAM network inhibition [7] 1.61%

CC(=O)Nc1ccc(NC(=O)CSc2nccn2Cc2ccccc2)cc1
inactive: growth inhibition [1] -0.94% | growth inhibition [2] 3.38% | viability increase [3] -1.64% | viability [4] 86.9% | viability [5] 88.8% | inhibition [6] -0.265% | RAM network inhibition [7] 0.96%

N#Cc1c(-c2ccco2)c2c([nH]c1=S)CCCC2
inactive: growth inhibition [1] 6.88% | growth inhibition [2] -0.73% | viability increase [3] -3.4% | viability [4] 105% | viability [5] 93.8% | inhibition [6] 1.57% | RAM network inhibition [7] 1.82%

CCOC(=O)COn1c(=O)c(=O)n(O)c2ccccc21
inactive: growth inhibition [1] -14.5% | growth inhibition [2] -14.8% | viability increase [3] -4.99% | viability [4] 87.2% | viability [5] 87.1% | inhibition [6] 1.54% | RAM network inhibition [7] 1.4%

COc1cccc2cc(C(=O)N3CCC(C)CC3)c(=O)oc12
inactive: growth inhibition [1] -2.37% | growth inhibition [2] -3.85% | viability increase [3] -0.12% | viability [4] 96.8% | viability [5] 90.5% | inhibition [6] 1.17% | RAM network inhibition [7] 4.51%

CCN(CC)CCCNC(=O)c1cc2c(=O)n(C)c3ccccc3c2n1C
inactive: growth inhibition [1] -6.05% | growth inhibition [2] -3.57% | viability increase [3] -6.34% | viability [4] 55.8% | viability [5] 58.4% | inhibition [6] -0.125% | RAM network inhibition [7] 2.21%

Cc1ccc(C(C(=O)NC2CCCCC2)N2CCCC2)cc1 (stereo unspecified)
inactive: growth inhibition [1] -4.08% | growth inhibition [2] -8.76% | viability increase [3] -3.02% | viability [4] 88.9% | viability [5] 93% | inhibition [6] 0.835% | RAM network inhibition [7] 8.97%

O=C(CN1CCOc2ccccc21)N1CCN(c2cccc(Cl)c2)CC1
inactive: growth inhibition [1] 6% | growth inhibition [2] 18.6% | viability increase [3] -4.17% | viability [4] 84.1% | viability [5] 84.4% | inhibition [6] 2.77% | RAM network inhibition [7] 4.14%

CCN1CCN(C(=O)c2cc3c(-c4ccc(Cl)cc4)nn(C)c3s2)CC1
inactive: growth inhibition [1] -4.23% | growth inhibition [2] 16% | viability increase [3] -7.68% | viability [4] 38.5% | viability [5] 52.7% | inhibition [6] 2.21% | RAM network inhibition [7] 1.3%

C=CCN1C(=O)c2oc3ccccc3c(=O)c2C1c1ccc(O)c(OC)c1 (stereo unspecified)
inactive: growth inhibition [1] 3.61% | growth inhibition [2] 3.18% | viability increase [3] -2.61% | viability [4] 101% | viability [5] 95.4% | inhibition [6] 2.72% | RAM network inhibition [7] 5.67%

CCn1cc(S(=O)(=O)CC(=O)Nc2ccc3c(c2)OCCO3)c2ccccc21
inactive: growth inhibition [1] -12.1% | growth inhibition [2] -19.9% | viability increase [3] 0.14% | viability [4] 101% | viability [5] 95.3% | inhibition [6] 2.54% | RAM network inhibition [7] 9.35%

N=C1C(c2nc3ccccc3c(=O)[nH]2)=C(O)CN1CCc1ccccc1
inactive: growth inhibition [1] 2.17% | growth inhibition [2] -7.82% | viability increase [3] -3.19% | viability [4] 93.6% | viability [5] 87.2% | inhibition [6] 0.995% | RAM network inhibition [7] 3.92%

Cc1cc(C)c(NC(=O)c2ccc(S(=O)(=O)N3CCOCC3)cc2)c(C)c1
inactive: growth inhibition [1] -9.41% | growth inhibition [2] -8.03% | viability increase [3] -2.1% | viability [4] 101% | viability [5] 98.1% | inhibition [6] 0.57% | RAM network inhibition [7] 0.69%

Fc1ccc(-c2nnc(-c3ccc(Cl)cc3Cl)o2)cc1
inactive: growth inhibition [1] -6.69% | growth inhibition [2] -11.2% | viability increase [3] -5.12% | viability [4] 70.6% | viability [5] 64.2% | inhibition [6] 3.06% | RAM network inhibition [7] 3.99%

CSc1nnc2n(-c3ccc(C)cc3)c(=O)c3c4c(sc3n12)COC(C(C)C)C4 (stereo unspecified)
inactive: growth inhibition [1] -18.2% | growth inhibition [2] -3.12% | viability increase [3] -4.07% | viability [4] 37.3% | viability [5] 31.6% | inhibition [6] -0.285% | RAM network inhibition [7] 7.91%
